S1P3 antagonist = blocks the human S1P3 receptor. Q99500. inhibition, % at 4.98 µM. actives 0.27% (n = 170,000). AID 485. CHO S1P3 NFAT-BLA reporter, FRET fluorescence, antagonist mode;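 active = inhibition above the plate cutoff, the mean inhibition of test wells on that plate plus 3 SD, cut at about 28% in these data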;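 note: cells challenged with S1P at its EC80 of 0.8 µM; blue over green emission ratio from cleaved BLA substrate after 4 h stimulation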
Lmaj promast = inhibitors of Leishmania major promastigote growth | Leishmania major promastigotes, resazurin fluorescence viability | inhibition, % at 10 µM | actives 9% (n = 200,000); in the data active = inhibition above about 50%;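 note: promastigotes grown with compound for 44 hours at 28 °C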
S1P4 ag = agonists of human S1P4 receptor; S1P4-expressing cell line, agonist reporter assay; actives 0.35% (n = 220,000); O95977; AID 1509; activation, % at 4.98 µM; in the data active = activation above about 11%
MDM2 E3 inh = inhibitors of human Mdm2 E3 ubiquitin ligase; Q00987; cell-based MDM2 ubiquitination luciferase reporter, 2 h; 0 = plate control, 100 = twice control, blank-subtracted; signal enhancement, % at 5 µM; actives 0.11% (n = 210,000); AID 1230;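 active = signal enhancement of 30% or more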;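 note: luminescence tracks abundance of the self-degrading MDM2-luciferase fusion protein; higher signal means inhibition of MDM2 E3 ligase activity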
Target sequence (Q00987 whole entry, looked up, the tested form may be a part): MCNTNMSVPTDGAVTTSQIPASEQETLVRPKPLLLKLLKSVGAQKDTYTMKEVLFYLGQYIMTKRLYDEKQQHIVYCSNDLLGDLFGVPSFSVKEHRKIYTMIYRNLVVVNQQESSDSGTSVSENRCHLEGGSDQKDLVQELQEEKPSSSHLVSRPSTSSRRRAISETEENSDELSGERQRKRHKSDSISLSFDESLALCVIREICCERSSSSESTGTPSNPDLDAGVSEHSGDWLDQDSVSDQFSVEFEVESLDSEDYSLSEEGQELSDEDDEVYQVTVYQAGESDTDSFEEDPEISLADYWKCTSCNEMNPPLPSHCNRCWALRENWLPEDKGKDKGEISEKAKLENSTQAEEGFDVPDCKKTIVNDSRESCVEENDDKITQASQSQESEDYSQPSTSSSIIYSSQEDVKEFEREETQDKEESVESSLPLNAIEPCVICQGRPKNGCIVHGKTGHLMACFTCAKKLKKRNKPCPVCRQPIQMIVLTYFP
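Timing – 2 h compound exposure at 37 °C · Assay system – mammalian cells stably expressing self-ubiquitinating, self-degrading MDM2 E3–luciferase fusion · Amount – 2000 cells seeded into each well · Measure – % luminescence enhancement versus blank-corrected plate control mean · Measured by – SteadyLite luminescence, 15 min reagent step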
S1P4 antag = antagonists of human S1P4 receptor; O95977; S1P4-expressing cells, antagonist mode, reporter read-out; inhibition, % at 4.98 µM; actives 0.26% (n = 220,000); AID 1510; in the data active = inhibition above about 29%
Numbers stand for hits; i = inactive; nt = not tested or not shown. The sample as a whole holds a higher share of hits than the screen did.

SMILES | S1P3 antagonist | Lmaj promast | S1P4 ag | MDM2 E3 inh | S1P4 antag
COC(=O)c1c(NC(=S)NN2CCN(C)CC2)sc2c1CCC(C)C2 (stereo unspecified) | i | 100 | i | i | i
O=C(NC(=S)N1CCN(c2ccc(Cl)cc2[N+](=O)[O-])CC1)c1cccs1 | i | 75 | i | i | i
COC(=O)C1=CN(C2CC2)C=C(C(=O)OC)C1c1ccc(C(F)(F)F)cc1 | i | 88.3 | i | i | i
COc1ccccc1/C=C(/C(=O)OCC(=O)NCc1ccccc1)c1ccccc1 | i | 62 | i | i | i
COc1ccc(OC)c(NC(=O)COC(=O)/C=C/c2ccc(Cl)cc2)c1 | i | i | i | i | i
CCOC(=O)N1CCC(Nc2c(Nc3cccc(CC)c3)c(=O)c2=O)CC1 | i | i | i | i | i
CCc1nnc(NC(=O)C2Cc3ccccc3CN2S(=O)(=O)CC)s1 (stereo unspecified) | i | i | i | i | i
C/C(=N/OC(=O)C1CC12CCC2)c1ccc(Br)cc1 (stereo unspecified) | i | i | i | i | i
Cc1nc(N(C)C)c2sc(=S)n(C)c2n1 | 96 | i | i | i | i
CN1/C(=C\C(=O)COC(=O)c2ccc([N+](=O)[O-])o2)C(C)(C)c2ccccc21 | i | 81 | i | i | i
O=C(CNC(=O)c1ccccc1Br)N/N=C/c1ccccc1O | i | i | i | i | i
O=C(CNC1CC1)Nc1cc(C(F)(F)F)ccc1Cl | i | nt | i | i | i
CN(C)C(=O)/C(C#N)=C\c1cc(Br)c(Sc2ccc(Cl)cc2)o1 | i | i | i | i | i
Cc1ccc(NC(=S)NC2CCN(Cc3ccccc3)CC2)cc1 | i | 99.6 | i | i | i
Cc1cc(NC(c2cccnc2)c2ccc3cccnc3c2O)no1 (stereo unspecified) | i | 99 | i | i | i
O=C(/C=C/c1ccccc1)CC(=O)c1ccccc1O | i | i | i | i | i
C(=C\c1ccccc1)/CN1CCN(Cc2nc(Cc3ccccc3)no2)CC1 | i | 79.7 | i | i | i
COc1cccc(C2CC(c3cccc(NS(C)(=O)=O)c3)=NN2C(=O)c2ccccc2)c1OC (stereo unspecified) | i | i | i | i | i
CN(C)C(=O)CN1CCN(Cc2cn(C)nc2-c2ccc3c(c2)OCCO3)CC1 | i | i | i | i | i
O=C(CNCc1cccs1)Nc1ccc(S(=O)(=O)N2CCCCC2)cc1 | i | i | i | i | i
Cc1ccc(NS(=O)(=O)c2cccc(C(=O)O)c2)cc1S(=O)(=O)N1CCOCC1 | i | 57 | i | i | i
Cc1ccc2cc(CN(Cc3ccc4c(c3)OCO4)Cc3nnnn3Cc3ccco3)c(=O)[nH]c2c1C | i | 68 | i | i | i
CCN(CC)CC#CCC(C)(c1ccccc1)c1ccccc1 | nt | 94.4 | i | i | i
COc1cc(OC)cc(C(=O)N2CCC(N3CCN(c4ccccc4)CC3)CC2)c1 | nt | i | i | i | i
COc1ccc(C(=O)Nc2ccc(C3CC3(Cl)Cl)cc2)cc1 (stereo unspecified) | i | i | i | i | i
SMILES | S1P3 antagonist | Lmaj promast | S1P4 ag | MDM2 E3 inh | S1P4 antag
CC(=O)/C(=N/Nc1ccccc1)Sc1nnc(C(O)c2ccccc2)n1-c1ccccc1 (stereo unspecified) | i | i | i | i | i
CC(C)COc1cccc(C(=O)NC(=S)NCc2cccnc2)c1 | i | i | i | i | i
Cc1ccc(NC(=S)c2nc3ccccc3[nH]2)c(C)c1 | i | 87 | i | i | i
Cc1nn(-c2ccccc2)c(N2CCCC2)c1/C=N/n1cnc2scc(-c3ccccc3)c2c1=O | i | 56 | i | i | i
CCOC(=O)C(C)Sc1ccc2nnc(CCNS(=O)(=O)c3ccccc3)n2n1 (stereo unspecified) | i | i | i | nt | i
CCOC(=O)c1cc(C(=O)NC(C)c2ccccc2)c(C)[nH]c1=O (stereo unspecified) | i | i | i | i | i
COCCCNC(=O)C1CCN(C(=O)c2cc3sccc3n2Cc2ccc(F)cc2)CC1 | i | i | i | i | i
Cc1ccc([N+](=O)[O-])c(OCCN2CCCCCC2)c1 | i | 97.4 | i | i | i
Cc1cc2nc(-c3ccc(SCC(=O)Nc4ccc5c(c4)OCCO5)nc3)[nH]c2cc1C | nt | i | i | i | i
CC(C)(C)C(=O)CSc1nnc(Nc2ccccc2)s1 | i | i | i | i | i
COc1ccc(OC(=O)c2cccc([N+](=O)[O-])c2)c(C(=O)/C=C/c2cccs2)c1 | nt | 73 | i | i | i
